Results as given in PMC8628544 (Developmental cell, 2021).
Where two headings read alike, the source gives them in different places. Values belong to the molecule of their own block, whether it stands above or below them.

Assays:
[1] = biological target: fluorescein-labeled SRC2-2 peptide; assay: fluorescence polarisation
[2] = biological target: fluorescein-labeled SRC2-2 peptide; assay: fluorescence polarisation; remark: listed apart in the source
[3] = biological target: fluorescein-labeled SRC2-2 peptide; assay: fluorescence polarisation; remark: listed apart in the source
[4] = tested on: mouse LECs; type: cell-based
Outline: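 LECs were isolated from collagenase D/dispase-digested mouse lymph nodes and grown overnight in semi-synthetic medium (DMEM, Hepes, 1% BSA, ITS-A, 1% FBS) with 1 µM sphingolipid-precursor-BSA. Deletion was induced with 0.5–1 µM 4-OH-TMX. Test compound-BSA (50–100 nM) or vehicle was added, with media renewed daily. At 24 h, cells were fixed and immunostained for NR2F2, Prox1 and […], then imaged by confocal microscopy.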

[5] = tested on: E10.5 embryo cultures of Sptlc2^f/f Cdh5^CreERT2 mice; assay: Rescue experiments using ex-vivo embryo culture; parameters: species or system mouse; conditions: 25 nM 1-deoxySO-BSA; 24 hours; 4-OH-TMX
Outline: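 Embryos were cultured in DMEM-F12 with 15% KSR, N2, Glutamax and Pen-Strep. Medium held 1 µM 4-OH-TMX, 5 µM sphingolipid-precursor-BSA and 25 nM test compound-BSA; controls received vehicle-BSA instead. Culture ran in O2-flushed sealed 50 mL tubes on a roller at 37°C, 5% CO2, for 24 h.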

[6] = tested on: human ESC-derived cardiomyocytes; assay: Cardiomyocyte differentiation of hESCs; type: cell-based; conditions: for gene expression in DKO cultures / fraction of TNNT2+ cells in DKO cultures: NR2F1/2 DKO
[7] = biological target: NR2F1(LBD)-GAL4(DBD) fusion protein (Mus musculus, UniProt Q60632); assay: NR2F1; type: cell-based; conditions: Figure S1C
NR2F1(LBD)-GAL4(DBD) fusion protein, sequence (P04386 1-147 partner limits assumed, one chain of several): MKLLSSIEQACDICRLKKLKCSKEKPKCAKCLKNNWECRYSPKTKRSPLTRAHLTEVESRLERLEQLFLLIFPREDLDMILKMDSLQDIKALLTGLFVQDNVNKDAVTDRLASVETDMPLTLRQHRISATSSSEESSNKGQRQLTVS

[8] = biological target: T1, NR2F1 LBD (Mus musculus, UniProt Q60632); assay: Metabolite pull-down / displacement with FLAG-tagged LBD and LC-MS; type: binding; conditions: 500 nM retinoic acid in medium
T1 sequence (Q60632 183-422): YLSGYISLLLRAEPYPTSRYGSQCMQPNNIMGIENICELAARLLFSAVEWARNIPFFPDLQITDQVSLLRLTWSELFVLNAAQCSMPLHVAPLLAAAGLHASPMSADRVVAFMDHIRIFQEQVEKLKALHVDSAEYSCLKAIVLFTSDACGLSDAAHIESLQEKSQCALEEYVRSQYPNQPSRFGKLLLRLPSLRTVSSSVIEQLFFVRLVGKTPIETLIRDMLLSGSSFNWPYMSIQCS

[9] = biological target: T2, RARA LBD (Homo sapiens, UniProt P10276); assay: Metabolite pull-down with FLAG-tagged control LBD and LC-MS; type: binding; conditions: C18+ mode; 500 nM all-trans-retinoic acid in medium; p-value 0.01
T2 sequence (P10276 183-417 limits assumed): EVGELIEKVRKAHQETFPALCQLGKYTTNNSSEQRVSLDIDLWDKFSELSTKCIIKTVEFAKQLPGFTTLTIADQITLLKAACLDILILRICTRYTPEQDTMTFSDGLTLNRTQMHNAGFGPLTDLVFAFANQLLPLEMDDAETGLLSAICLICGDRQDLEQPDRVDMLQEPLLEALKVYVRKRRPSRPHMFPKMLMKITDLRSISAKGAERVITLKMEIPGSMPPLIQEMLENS

[10] = biological target: NR2F1/2; conditions: read-out: Kd for NR2F1/2; ref Kruse et al., 2008; cited from earlier work
[11] = tested on: NR2F2; conditions: at high concentrations; ref Kruse et al., 2008; cited from earlier work
[12] = tested on: NR2F2; assay: NR2F2 reporter activity in HEK-293FT cells; type: cell-based; conditions: 1 µM
Outline: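 HEK-293FT cells plated at 5 x 10^4 per well the day before, then PEI-transfected in antibiotic-free DMEM with 1% FBS. Each well received reporter plasmid, NHR plasmid and a Renilla normalisation plasmid. 24 h after transfection, test compound-BSA complexes diluted in 1% FBS medium were added. Dual luciferase read-out.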

[13] = tested on: HEK-293FT cells; assay: Cell viability of HEK-293FT cells; type: cell-based, human; conditions: 1 µM
[14] = 1 µM from day 1, WT, day 6, bulk RNA-seq

Kd [1]: > 300 nM
Kd [2]: > 300 nM
Kd [3]: 68 nM
Molecule: NR2F1/2-LBD

Molecule: CCC/C=C\CCCCCCCCCC[C@@H](O)[C@H](C)N [1-deoxySO-14Z, 1-deoxysphingosine (14Z)]
number of viable cells in Sptlc2 deleted cultures ([4]; 4OH-TMX, medium with D-erythroSO, Figure S3C): restored
other lymphatic endothelial markers (LYVE1 and NR2F2) ([4]; within 24 hours after 4OH-TMX): no effects were observed
PROX1 levels in LECs ([4]; within 24 hours after 4OH-TMX, versus vehicle): partially restored
cardiac development in embryo cultures [5]: partially rescued
gene expression in DKO cultures [6]: minimally affected
fraction of TNNT2+ cells in DKO cultures ([6]; 1.5 µM from day 3): did not increase

activity of the NR2F1(LBD)-GAL4(DBD) fusion protein [7]: inhibited
Molecule: COc1ccc(O)c2ccccc12 [4-methoxy-1-naphthol]

Molecule: CCCCCCCCCCCCC/C=C/[C@@H](O)[C@H](C)N [1-deoxysphingosine]
fraction of TNNT2+ cells in WT cultures ([6]; WT, 1.5 µM from day 3, FACS day 9): increased
number of genes decreased by >2-fold versus vehicle ([6]; WT, day 9): 464
number of genes increased by >2-fold versus vehicle ([6]; WT, day 9): 265

Molecule: CCCCCCCCCCCCC/C=C/[C@@H](O)[C@@H](N)CO [D-erythroSO, D-erythro-sphingosine]
gene expression in DKO cultures [6]: minimally affected
fraction of TNNT2+ cells in DKO cultures ([6]; 1.5 µM from day 3): did not increase

metabolites with exact masses detected in the NR2F1 samples [8]: no such metabolites were detected
enrichment in RARA but not NR2F1 samples [9]: 14.76 fold
Molecule: CC1=C(/C=C/C(C)=C/C=C/C(C)=C/C(=O)O)C(C)(C)CCC1 [retinoic acid, all-trans retinoic acid]
Kd [10]: 26000 nM
agonist activity on NR2F2 [11]: weak agonist

Molecule: CCCCCCC(=O)CCCCCC/C=C/C[C@@H](O)[C@H](O)[C@@](N)(CO)C(=O)O [myriocin]
NR2F2 reporter activity [12]: partially suppress
cell viability [13]: without loss of cell viability
number of downregulated genes versus vehicle [6, 14]: 850
number of upregulated genes versus vehicle [6, 14]: 1121
